The values below come from PMC7518337 (Chemistry of materials : a publication of the American …, 2018).

Data set [1] in a line: In vivo safety evaluation during and after anticancer treatment. Also on record: species or system mice. Summed up:
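Xenograft-bearing nude mice were treated with test compound or doxorubicin control over a 13-day regimen. During and after treatment, blood counts (WBC, RBC, thrombocytes), liver weight, serum ALT and AST, and CRE and BUN were determined. A hospital clinical laboratory ran these by standard procedures. Liver and kidney sections were H&E stained. Mean ± s.e., t-test.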

Data set [2] concerns xenografted HCT116 p53^+/+ tumors. In words: In vivo antitumor activity in colon cancer xenograft model. Particulars: for amounts of apoptotic cells in xenograft tumors (TUNEL assay): compared to the control, Figure 6E. More on the design: species or system BALB/c nude mice. The method in brief:
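Nude mice carried subcutaneous HCT116 p53+/+ xenografts in the right flank. They were randomised into groups of n = 6 and dosed every other day on days 1, 3, 5, 7, 9, 11 and 13. Test compounds and Nutlin-3 were given at 3 mg/kg, doxorubicin at 1.5 mg/kg, and PBS served as control. Tumors were excised on day 13 for H&E and TUNEL staining (×200). Mean ± s.e., n = 5.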

Data set [3] deals with p53 and p21 expression. In words: Western blot analysis of p53 and p21. Format: cell-based. Particulars: PSP-^DPMI 200 nM, Nutlin3 5 μM, 24 h, p53 in HCT116 p53^+/+, MCF7, A375, p21 in HCT116 p53^+/+, vs PSP, PBS control. For orientation: In western blotting, separated proteins are transferred to a membrane and probed.
In data set [4] the test system is HCT116 p53^+/+ cells. The data set is described as follows: Cell cycle distribution. Format: cell-based. Particulars: 200 nM PSP-^DPMI, 5 μM Nutlin3, 24 h.
For data set [5] the following is noted: clinical trial in liposarcoma; cited from earlier work.

In the case of `COc1cccc2c1C(=O)c1c(O)c3c(c(O)c1C2=O)C[C@@](O)(C(=O)CO)C[C@@H]3O[C@H]1C[C@H](N)[C@H](O)[C@H](C)O1` [DOX, doxorubicin], the “blood cell counts (WBCs, thrombocyte, RBCs)” value in data set [1] (Figure 8B–D) is “a certain level of leukopenia and thrombopenia”. Further, in data set [1] (Figure 8I–K), the “kidney function and histology (CRE, BUN, H&E)” value is reported as “symptoms of glomerular lesions”. For the same compound, the spleen health result in data set [1] (Figure S15) is given as “serious spleen failure”. In data set [1] (after a 13-day administration, Figure S14), the body weight result was “significant decrease of body weight”. The liver weight result in data set [1] (compared to healthy mice, Figure 8E) is given as “decreased liver weight”. The “levels of liver enzymes ALT and AST” value in data set [1] (serum, compared to control or healthy mice, Figure 8F,G) was “aberrant levels”. In data set [2], the “amounts of apoptotic cells in xenograft tumors (TUNEL assay)” value is on record as “significantly increased”. For the same compound, the “tumor pathomorphology (H&E)” value in data set [2] (tumors isolated on day 13, Figure 6C) was “misshapen tumors and cells”.
`COc1ccc(C2=N[C@@H](c3ccc(Cl)cc3)[C@@H](c3ccc(Cl)cc3)N2C(=O)N2CCNC(=O)C2)c(OC(C)C)c1` [Nutlin3]: in data set [3], the “expression of p53 or p21” value was “significantly increased the expression of p53 or p21”. In addition, the cell cycle effect entry in data set [4] is “arrest in G0/G1 phase”. Also, in data set [2], the “amounts of apoptotic cells in xenograft tumors (TUNEL assay)” value is reported as “significantly increased”.
Consider `CCOc1cc(C(C)(C)C)ccc1C1=N[C@@](C)(c2ccc(Cl)cc2)[C@@](C)(c2ccc(Cl)cc2)N1C(=O)N1CCN(CCCS(C)(=O)=O)CC1` [RG7112], for which the “adverse events in patients” value in data set [5] is “thrombocytopenia and neutropenia have been seen in many patients”.
